Experimental data from ChEMBL document CHEMBL4190262, “Tuning of β-glucosidase and α-galactosidase inhibition by generation and in situ screening of a library of pyrrolidine-triazole hybrid molecules” (Eur J Med Chem, 2017).
The source made the active and inactive calls. The calls are words filed in the database; no cut-off is given here.

Key:
[1] = target: T1, Beta-galactosidase (Aspergillus oryzae) (UniProt B7VU80); experiment: Inhibition of Aspergillus oryzae beta-galactosidase at 1 mM using p-nitrophenyl glycopyranoside preincubated for 5 mins followed by substrate addition measured after 20 mins by visible absorption spectroscopic method relative to control
T1 sequence (whole entry): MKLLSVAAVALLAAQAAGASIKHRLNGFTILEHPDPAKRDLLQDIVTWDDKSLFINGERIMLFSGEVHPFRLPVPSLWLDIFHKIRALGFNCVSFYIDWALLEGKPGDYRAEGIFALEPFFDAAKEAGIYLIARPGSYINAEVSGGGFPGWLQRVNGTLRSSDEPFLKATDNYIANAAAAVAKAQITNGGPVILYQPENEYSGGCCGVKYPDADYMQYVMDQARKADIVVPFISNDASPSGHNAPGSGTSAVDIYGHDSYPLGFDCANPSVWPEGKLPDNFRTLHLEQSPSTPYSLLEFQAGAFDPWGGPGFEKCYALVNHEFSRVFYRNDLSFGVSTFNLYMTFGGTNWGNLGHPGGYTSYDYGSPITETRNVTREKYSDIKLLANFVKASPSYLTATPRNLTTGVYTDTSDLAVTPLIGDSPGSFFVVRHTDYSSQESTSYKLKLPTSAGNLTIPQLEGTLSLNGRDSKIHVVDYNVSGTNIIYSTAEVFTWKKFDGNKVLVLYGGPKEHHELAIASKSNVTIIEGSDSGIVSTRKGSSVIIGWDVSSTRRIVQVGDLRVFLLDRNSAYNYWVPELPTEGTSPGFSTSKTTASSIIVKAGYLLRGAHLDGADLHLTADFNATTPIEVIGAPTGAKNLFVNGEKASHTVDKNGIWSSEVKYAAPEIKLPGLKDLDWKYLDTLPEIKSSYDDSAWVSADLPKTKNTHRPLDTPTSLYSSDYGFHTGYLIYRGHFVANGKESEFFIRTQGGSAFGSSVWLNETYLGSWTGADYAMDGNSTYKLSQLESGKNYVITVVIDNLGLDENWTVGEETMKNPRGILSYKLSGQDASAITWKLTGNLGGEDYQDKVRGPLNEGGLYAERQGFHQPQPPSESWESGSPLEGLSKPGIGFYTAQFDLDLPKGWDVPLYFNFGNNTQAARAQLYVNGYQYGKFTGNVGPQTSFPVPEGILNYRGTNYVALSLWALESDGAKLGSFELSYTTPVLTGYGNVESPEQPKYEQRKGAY
Procedure, shortened: (§1)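 Test compound at 1 mM in well. Mix: 0.01–0.5 units/mL enzyme plus 10 mM p-nitrophenyl glycopyranoside (aqueous solution), buffered to the enzyme's optimal pH. Enzyme and inhibitor preincubated 5 min at rt. Substrate then added and incubated 20 min at 37 °C. Stopped with sodium borate (pH 9.8). p-Nitrophenolate read at 405 nm. Duplicates averaged.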

Oryza sativa = experiment: Inhibition of rice alpha-glucosidase at 1 mM using p-nitrophenyl glycopyranoside preincubated for 5 mins followed by substrate addition measured after 20 mins by visible absorption spectroscopic method relative to control; procedure, shortened: as §1
[2] = target: T2, Alpha-mannosidase (Canavalia ensiformis) (UniProt C0HJB3); experiment: Inhibition of jack bean alpha-mannosidase at 1 mM using p-nitrophenyl glycopyranoside preincubated for 5 mins followed by substrate addition measured after 20 mins by visible absorption spectroscopic method relative to control; procedure, shortened: as §1
T2 sequence (whole entry): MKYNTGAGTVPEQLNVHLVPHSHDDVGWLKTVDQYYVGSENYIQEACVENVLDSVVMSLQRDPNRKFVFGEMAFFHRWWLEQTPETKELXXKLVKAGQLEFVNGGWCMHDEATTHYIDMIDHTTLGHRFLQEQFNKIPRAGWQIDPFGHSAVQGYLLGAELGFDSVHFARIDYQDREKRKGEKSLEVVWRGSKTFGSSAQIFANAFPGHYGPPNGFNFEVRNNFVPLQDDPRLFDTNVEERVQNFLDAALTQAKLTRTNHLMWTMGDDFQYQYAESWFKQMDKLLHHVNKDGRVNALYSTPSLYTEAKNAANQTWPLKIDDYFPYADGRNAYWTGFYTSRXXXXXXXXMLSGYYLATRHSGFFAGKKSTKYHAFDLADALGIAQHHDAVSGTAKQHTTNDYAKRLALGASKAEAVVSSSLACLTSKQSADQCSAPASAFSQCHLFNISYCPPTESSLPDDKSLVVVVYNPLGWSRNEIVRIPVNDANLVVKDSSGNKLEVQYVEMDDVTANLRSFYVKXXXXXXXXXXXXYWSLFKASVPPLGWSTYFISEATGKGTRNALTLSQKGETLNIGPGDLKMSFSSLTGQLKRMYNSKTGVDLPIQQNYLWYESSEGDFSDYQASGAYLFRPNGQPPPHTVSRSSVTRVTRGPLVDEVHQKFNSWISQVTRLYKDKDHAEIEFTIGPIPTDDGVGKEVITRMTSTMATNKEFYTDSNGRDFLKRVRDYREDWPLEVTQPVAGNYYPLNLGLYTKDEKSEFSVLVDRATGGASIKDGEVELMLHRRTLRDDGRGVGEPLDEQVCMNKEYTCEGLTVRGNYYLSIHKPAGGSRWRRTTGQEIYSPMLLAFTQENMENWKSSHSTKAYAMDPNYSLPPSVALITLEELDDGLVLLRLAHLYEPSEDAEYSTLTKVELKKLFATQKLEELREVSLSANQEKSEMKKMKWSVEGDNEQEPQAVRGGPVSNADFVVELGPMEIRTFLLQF

Cornu aspersum = experiment: Inhibition of snail beta-mannosidase at 1 mM using p-nitrophenyl glycopyranoside preincubated for 5 mins followed by substrate addition measured after 20 mins by visible absorption spectroscopic method relative to control; procedure, shortened: as §1
Canavalia ensiformis = experiment: Inhibition of jack bean beta-N-acetylglucosaminidase at 1 mM using p-nitrophenyl glycopyranoside preincubated for 5 mins followed by substrate addition measured after 20 mins by visible absorption spectroscopic method relative to control; procedure, shortened: as §1
[3] = target: Alpha-galactosidase (Coffea arabica) (UniProt Q42656); experiment: Inhibition of coffee beans alpha-galactosidase at 1 mM using p-nitrophenyl glycopyranoside preincubated for 5 mins followed by substrate addition measured after 20 mins by visible absorption spectroscopic method relative to control; procedure, shortened: as §1
Sequence of Alpha-galactosidase (Coffea arabica) (Q42656 16-378 limits assumed): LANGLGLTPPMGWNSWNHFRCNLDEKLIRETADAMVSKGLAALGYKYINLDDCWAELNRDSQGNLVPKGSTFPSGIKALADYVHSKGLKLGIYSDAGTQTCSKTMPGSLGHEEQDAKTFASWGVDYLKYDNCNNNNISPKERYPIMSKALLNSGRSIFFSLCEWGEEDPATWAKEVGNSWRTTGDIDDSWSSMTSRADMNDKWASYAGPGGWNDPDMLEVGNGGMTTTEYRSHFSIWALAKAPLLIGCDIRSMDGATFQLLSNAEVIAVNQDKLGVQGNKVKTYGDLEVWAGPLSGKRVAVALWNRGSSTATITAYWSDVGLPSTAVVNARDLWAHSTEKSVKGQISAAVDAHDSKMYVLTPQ

Prunus dulcis = experiment: Inhibition of almond beta-glucosidase at 10 uM using p-nitrophenyl glycopyranoside preincubated for 5 mins followed by substrate addition measured after 20 mins by visible absorption spectroscopic method relative to control
Procedure, shortened: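 Crude click-reaction products screened in situ. Azide (final 15 mM) was reacted with each alkyne using sodium ascorbate/CuSO4 in tBuOH–H2O for 24 h at rt, then diluted with water. Tested at 10 μM per well, assuming quantitative conversion, against almond β-glucosidase at pH 5, 37 °C. p-Nitrophenyl glycoside read-out at 405 nm.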

inhibition [1] | inhibition (Oryza sativa) | inhibition [2] | inhibition (Cornu aspersum) | inhibition (Canavalia ensiformis) | inhibition [3] [%] | inhibition (Prunus dulcis) [%] | SMILES
41% | inactive | inactive | inactive | inactive |  |  | O[C@@H]1[C@H](O)CN[C@@H]1Cn1cc(-c2ccccc2)nn1
inactive | inactive | inactive | inactive | inactive | < 50 | 72 | O[C@@H]1[C@H](O)CN[C@H]1Cn1cc(-c2ccccc2)nn1
